Converted amounts (≈) assume the structure as drawn.
Experiments:
[1] = molecular target: T1, Sodium- and chloride-dependent glycine transporter 1 (Rattus norvegicus) (UniProt P28572); experiment: Displacement of [3H]glycine from rat GlyT1 expressed in rat C6 cells at 10 uM after 30 mins by scintillation counting; type: cell-based
T1 sequence (whole entry): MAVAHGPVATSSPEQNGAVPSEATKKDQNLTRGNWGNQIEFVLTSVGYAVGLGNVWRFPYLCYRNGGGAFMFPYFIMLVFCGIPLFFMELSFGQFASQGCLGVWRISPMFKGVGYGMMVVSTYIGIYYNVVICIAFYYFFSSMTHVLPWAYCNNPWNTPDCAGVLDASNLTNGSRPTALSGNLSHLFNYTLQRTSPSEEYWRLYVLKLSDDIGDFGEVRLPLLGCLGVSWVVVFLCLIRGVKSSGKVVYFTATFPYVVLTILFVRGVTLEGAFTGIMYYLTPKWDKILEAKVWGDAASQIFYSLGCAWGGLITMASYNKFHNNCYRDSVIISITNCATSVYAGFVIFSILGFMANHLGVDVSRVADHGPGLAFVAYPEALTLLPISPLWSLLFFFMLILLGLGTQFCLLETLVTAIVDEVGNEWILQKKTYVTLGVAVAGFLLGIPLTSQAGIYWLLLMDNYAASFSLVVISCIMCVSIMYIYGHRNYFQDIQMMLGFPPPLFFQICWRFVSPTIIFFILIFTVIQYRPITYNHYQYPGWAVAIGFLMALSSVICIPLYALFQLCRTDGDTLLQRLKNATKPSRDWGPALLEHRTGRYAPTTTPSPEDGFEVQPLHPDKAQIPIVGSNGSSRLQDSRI
Procedure, shortened: (§1)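 Rat GlyT1-expressing C6 cells grown in D-MEM/10% FCS, 37 °C, 5% CO2, plated 2 days ahead. Cells washed, then preincubated 30 min with compound in HEPES buffer pH 7.4 (NaCl, KCl, MgCl2, CaCl2, glucose, L-alanine). Uptake started with [3H]glycine, 10 min at 37 °C. Nonspecific uptake defined with 3 mmol/L sarcosine. Cells washed with ice-cold PBS, lysed in 0.1 mol/L NaOH, scintillation counted; mean ± SEM of three independent experiments.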

[2] = molecular target: T2, Sodium- and chloride-dependent glycine transporter 1 (Rattus norvegicus, UniProt P28572); experiment: Displacement of [3H]glycine from rat GlyT1 expressed in rat C6 cells after 30 mins by scintillation counting; type: cell-based; procedure, shortened: as §1
T2 sequence (P28572 whole entry): T1 sequence (whole entry)

Rattus norvegicus = organism: Rattus norvegicus; experiment: Selectivity ratio of IC50 for rat GlyT2 to IC50 for rat GlyT1
[3] = Aqueous solubility of the compound at pH 1.2; type: physicochemical
Procedure, shortened: (§2)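 Compound suspension held at 25 °C for 20 h; precipitate removed by filtration and dissolved concentration in filtrate measured by HPLC.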

[4] = Aqueous solubility of the compound at pH 6.8; type: physicochemical; procedure, shortened: as §2
[5] = molecular target: T3, Sodium- and chloride-dependent glycine transporter 2 (Rattus norvegicus, UniProt P58295); experiment: Displacement of [3H]glycine from Wistar rat brain GlyT2 after 10 mins by scintillation counting
T3 sequence (P58295 whole entry): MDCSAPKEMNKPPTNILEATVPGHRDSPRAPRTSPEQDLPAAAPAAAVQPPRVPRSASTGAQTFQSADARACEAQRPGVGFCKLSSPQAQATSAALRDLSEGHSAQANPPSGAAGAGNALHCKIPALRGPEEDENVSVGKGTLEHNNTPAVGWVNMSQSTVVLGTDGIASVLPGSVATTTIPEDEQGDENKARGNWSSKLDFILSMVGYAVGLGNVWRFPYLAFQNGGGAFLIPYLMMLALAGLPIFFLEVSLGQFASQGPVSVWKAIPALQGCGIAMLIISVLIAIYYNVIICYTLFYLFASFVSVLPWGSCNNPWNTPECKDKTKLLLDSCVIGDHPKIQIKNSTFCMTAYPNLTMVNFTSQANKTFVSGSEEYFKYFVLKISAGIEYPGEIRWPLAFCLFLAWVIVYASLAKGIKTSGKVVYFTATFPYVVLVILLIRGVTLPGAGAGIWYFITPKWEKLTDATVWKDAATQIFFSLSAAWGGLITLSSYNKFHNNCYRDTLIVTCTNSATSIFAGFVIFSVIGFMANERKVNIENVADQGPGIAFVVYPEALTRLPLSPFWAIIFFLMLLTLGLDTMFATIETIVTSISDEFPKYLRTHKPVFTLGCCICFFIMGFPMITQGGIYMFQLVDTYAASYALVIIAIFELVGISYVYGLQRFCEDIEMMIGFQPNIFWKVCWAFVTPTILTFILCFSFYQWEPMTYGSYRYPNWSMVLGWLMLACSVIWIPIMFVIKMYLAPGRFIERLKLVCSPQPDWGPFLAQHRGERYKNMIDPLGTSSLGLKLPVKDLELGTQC
Procedure, shortened: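 Primary brainstem cells from Wistar rat fetuses (E17) were papain-dispersed, plated on poly-L-lysine, and cultured 14–21 days. The assay buffer, pH 7.4, contained 3 mmol/L sarcosine; wells were preincubated 10 min at 37 °C. Compound was added with ~0.3 µM [3H]glycine for 10 min at 37 °C, followed by four ice-cold washes, NaOH lysis and scintillation counting. Specific uptake was defined with 3 mmol/L glycine; mean ± SEM of three independent experiments.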

Mus musculus = experiment: Antipsychotic activity in ICR mouse assessed as inhibition of (+)-HA966-induced hyperlocomotion at 10 mg/kg, ip administered 20 mins prior (+)-HA966] challenge measured every 90 mins; type: functional; details: route intraperitoneal
Procedure, shortened: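 Mice, 16 per group, pretreated with reserpine 10 mg/kg ip 19 h and α-methyl-para-tyrosine methyl ester 250 mg/kg ip 30 min before bilateral intracerebroventricular (+)-HA966 80 µg/mouse; ACSF+vehicle controls. Locomotor activity integrated over 90 min immediately after (+)-HA966. Percent inhibition = 100 × [(HA966+vehicle − ACSF+vehicle) − (HA966+compound − ACSF+vehicle)] / (HA966+vehicle − ACSF+vehicle).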

IC50 [2] [µM]	solubility [3] [µM]	solubility [4] [µM]	SMILES	also measured
> 10			CCc1nnc(-c2ccc(-c3ccccc3)cc2)n1-c1cccc2c[n+]([O-])ccc12	inhibition [1]: 28%
	96 (≈ 33 µg/mL)	< 1	CCc1nnc(-c2ccc(-c3ccccc3)cc2)n1-c1ccccc1F	Ratio IC50 (Rattus norvegicus): 1
2.8			CCc1nnc(-c2ccc(-c3ccccc3)cc2)n1-c1cccc2[nH]ncc12	
> 10			CCc1nnc(-c2ccc(-c3ccccc3)cc2)n1-c1cccc2c(=O)[nH]ccc12	inhibition [1]: 16%
5.6			CCc1nnc(-c2ccc(-c3ccccc3)cc2)n1-c1cccc2cn[nH]c12	
0.3	> 100	23 (≈ 8.66 µg/mL)	CCc1nnc(-c2ccc(-c3ccccc3)cc2)n1-c1cccc2cccnc12	Ratio IC50 (Rattus norvegicus): 1.3; IC50 [5]: 0.38 µM
7.5			CCc1nnc(-c2ccc(-c3ccccc3)cc2)n1-c1cccc2nc[nH]c12	
	5 (≈ 1.79 µg/mL)	< 1	CC(C)c1nnc(-c2ccc(-c3ccccc3)cc2)n1-c1ccccc1F	inhibition in vivo at 10 mg/kg (Mus musculus): 70%
3.7			CCc1nnc(-c2ccc(-c3ccccc3)cc2)n1-c1cncc2ccccc12	
0.82	> 100	9 (≈ 3.39 µg/mL)	CCc1nnc(-c2ccc(-c3ccccc3)cc2)n1-c1cccc2ncccc12	Ratio IC50 (Rattus norvegicus): 3.3; IC50 [5]: 2.7 µM
> 10			CCc1nnc(-c2ccc(-c3ccccc3)cc2)n1-c1cccc2c1CCNC2	inhibition [1]: 25%
1.7			CCc1nnc(-c2ccc(-c3ccccc3)cc2)n1-c1ccnc2ccccc12	
0.8	> 100	11 (≈ 4.14 µg/mL)	CCc1nnc(-c2ccc(-c3ccccc3)cc2)n1-c1cccc2ccncc12	Ratio IC50 (Rattus norvegicus): 5.3; IC50 [5]: 4.2 µM
> 10			CCc1nnc(-c2ccc(-c3ccccc3)cc2)n1Cc1ccncc1	inhibition [1]: 15%
1.4			CCc1nnc(-c2ccc(-c3ccccc3)cc2)n1-c1nccc2ccccc12	
3			CCc1nnc(-c2ccc(-c3ccccc3)cc2)n1-c1cccc2ccn(C)c12	
> 10			CCc1nnc(-c2ccc(-c3ccccc3)cc2)n1C(C)c1ccncc1 (stereo unspecified)	inhibition [1]: 36%
	> 100	5 (≈ 1.88 µg/mL)	CCc1nnc(-c2ccc(-c3ccccc3)cc2)n1-c1cccc2cnccc12	
22			CCc1nnc(-c2ccc(-c3ccccc3)cc2)n1-c1cccc2cc[nH]c12	

From ChEMBL document CHEMBL1926645, “Synthesis and biological evaluation of (4H-1,2,4-triazol-4-yl)isoquinoline derivatives as selective glycine transporter 1 inhibitors” (Bioorg Med Chem, 2012)
